Assay results reported in ChEMBL document CHEMBL2176920, “Structure-based selectivity optimization of piperidine-pteridine derivatives as potent Leishmania pteridine reductase inhibitors” (J Med Chem, 2012).
≈ marks a conversion by molar mass, not a printed value. Calls of active or inactive are those of the source. The rule behind the calls is not given here.

Columns and labels:
Thymidylate synthase [1] = biological target: T1, Thymidylate synthase (Homo sapiens, UniProt P04818); assay: Inhibition of human TS at 15 uM by spectrophotometric analysis
Method in brief: (§1)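 Purified human enzymes screened in continuous spectrophotometric assays. DMSO was kept below the level affecting activity: under 5% for hDHFR and under 8% for hTS.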
Target sequence in this assay (P04818 2-313 limits assumed): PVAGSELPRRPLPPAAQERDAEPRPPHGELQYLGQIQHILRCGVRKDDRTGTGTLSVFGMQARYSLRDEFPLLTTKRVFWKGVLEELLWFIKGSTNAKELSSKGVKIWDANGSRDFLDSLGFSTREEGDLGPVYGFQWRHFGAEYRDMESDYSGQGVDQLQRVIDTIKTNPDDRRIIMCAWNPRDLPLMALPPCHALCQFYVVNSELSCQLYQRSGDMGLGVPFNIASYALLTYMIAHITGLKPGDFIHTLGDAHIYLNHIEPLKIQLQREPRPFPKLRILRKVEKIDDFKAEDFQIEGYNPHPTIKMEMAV

Thymidylate synthase [2] = biological target: T1, Thymidylate synthase; assay: Inhibition of human TS at 30 uM by spectrophotometric analysis; method in brief: as §1
Target sequence in this assay (P04818 2-313 limits assumed): as above

Leishmania major = assay: Antiparasitic activity against Leishmania major promastigotes assessed as parasite growth at 50 ug/mL; assay type: functional
Method in brief: (§2)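 Promastigotes grown from 10^5 parasites/mL and harvested in exponential phase at 2 × 10^7/mL. For the assay they were plated at 10^6 cells/mL in 96-well format, so cells were leaving exponential phase for stationary phase. Compound was given at 50 μg/mL alone or together with pyrimethamine at 30 μg/mL. Percent growth inhibition was compared between the single agent and the combination.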

Leishmania mexicana [3] = assay: Antiparasitic activity against Leishmania mexicana promastigotes assessed as parasite growth at 50 ug/mL; assay type: functional; method in brief: as §2
[4] = Toxicity against human MRC5 cells assessed as growth inhibition at 100 ug/mL; assay type: cell-based; settings: read-out: GI
Method in brief: (§3)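 MRC-5 human fibroblasts were grown at 37 °C, 5% CO2, in DMEM with 10% heat-inactivated FBS and extra glutamine. Cells were seeded so that control wells were confluent after 72 h of incubation with compound. Alamar Blue optical density was the read-out. Values are mean ± SD of three independent experiments.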

[5] = biological target: T2, Dihydrofolate reductase (Homo sapiens) (UniProt P00374); assay: Inhibition of human DHFR at 30 uM by spectrophotometric analysis; method in brief: as §1
T2 sequence (whole entry): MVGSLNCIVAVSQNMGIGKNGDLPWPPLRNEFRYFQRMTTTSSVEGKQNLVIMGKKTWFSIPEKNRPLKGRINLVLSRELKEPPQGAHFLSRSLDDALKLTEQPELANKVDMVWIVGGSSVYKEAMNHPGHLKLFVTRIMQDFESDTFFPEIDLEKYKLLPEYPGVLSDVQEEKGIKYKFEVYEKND

Leishmania mexicana [6] = assay: Inhibition of pteridine reductase in Leishmania mexicana promastigote assessed as increase in pyrimethamine-induced growth inhibition by measuring parasite growth at 50 ug/mL; design: scale not given: the % may be the effect or the level left
Method in brief: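 Promastigotes plated at 10^6 cells/mL, leaving exponential and entering stationary phase. Exposed to compound at 50 μg/mL alone or together with pyrimethamine at 30 μg/mL. Percent growth inhibition with compound alone compared with that of each compound plus PYR.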

Thymidylate synthase [7] = biological target: T1, Thymidylate synthase; assay: Inhibition of human TS by spectrophotometric analysis
Target sequence in this assay (P04818 whole entry): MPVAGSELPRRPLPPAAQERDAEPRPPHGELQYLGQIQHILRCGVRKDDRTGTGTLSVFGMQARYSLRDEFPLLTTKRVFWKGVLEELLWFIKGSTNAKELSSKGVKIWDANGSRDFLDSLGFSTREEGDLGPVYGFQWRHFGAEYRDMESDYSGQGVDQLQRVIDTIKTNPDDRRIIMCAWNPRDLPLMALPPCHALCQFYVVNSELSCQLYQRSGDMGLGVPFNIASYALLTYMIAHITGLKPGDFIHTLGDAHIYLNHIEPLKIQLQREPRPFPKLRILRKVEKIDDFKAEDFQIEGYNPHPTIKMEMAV

Leishmania mexicana [8] = assay: Inhibition of pteridine reductase in Leishmania mexicana promastigote assessed as increase in pyrimethamine cytotoxicity by Chou-Talalay method
[9] = biological target: T3, Pteridine reductase 1 (Leishmania major) (UniProt Q01782)
T3 sequence (whole entry): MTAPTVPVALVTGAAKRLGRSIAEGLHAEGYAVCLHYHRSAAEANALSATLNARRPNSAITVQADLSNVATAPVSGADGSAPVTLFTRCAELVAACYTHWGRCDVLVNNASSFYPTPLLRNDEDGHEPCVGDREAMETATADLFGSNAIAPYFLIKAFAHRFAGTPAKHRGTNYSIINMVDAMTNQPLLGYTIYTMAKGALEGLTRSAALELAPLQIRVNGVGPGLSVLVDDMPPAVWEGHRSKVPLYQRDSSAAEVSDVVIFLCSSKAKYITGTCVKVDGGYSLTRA

[10] = Toxicity against human MRC5 cells assessed as growth inhibition; assay type: cell-based; settings: read-out: ED50 (the source's name); method in brief: as §3
Dihydrofolate reductase = biological target: T4, Dihydrofolate reductase (Homo sapiens, UniProt P00374); assay: Inhibition of human DHFR by spectrophotometric analysis
T4 sequence (P00374 whole entry): T2 sequence (whole entry)

Leishmania mexicana [11] = assay: Inhibition of pteridine reductase in Leishmania mexicana promastigote assessed as reduction in cell survival upon H2O2 exposure at ED50 after 48 hrs at 28 degC relative to control
Method in brief: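 L. mexicana promastigotes plated at 10^5 cells/mL and pretreated with compound for 48 h at 28 °C. Then diluted to 2 × 10^4 cells/mL and exposed to increasing H2O2 concentrations for 45 min. Surviving motile parasites counted on a Neubauer grid. Compound-treated, non-H2O2 sample taken as 100%; compared against untreated H2O2-exposed series.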

MRC5 = assay: Toxicity against human MRC5 cells assessed as growth inhibition at 50 ug/mL; assay type: cell-based; method in brief: as §3
Thymidylate synthase [12] = biological target: T1, Thymidylate synthase; assay: Inhibition of human TS at 50 uM by spectrophotometric analysis; method in brief: as §1
Target sequence in this assay (P04818 2-313 limits assumed): as the sequence (P04818 2-313 limits assumed) above

Row | SMILES | inhibition (Thymidylate synthase [1]) | inhibition (Thymidylate synthase [2]) | Activity (Leishmania major) [%] | Activity (Leishmania mexicana [3]) [%] | inhibition [5] | Activity (Leishmania mexicana [6]) [%] | GI50 [10] [µg/mL] | also measured
1 | Nc1nc(N)c2nc(CNc3ccc(C(=O)N4CCC(C(=O)O)CC4)cc3)cnc2n1 | inactive |  |  |  |  |  |  | 
2 | CCOC(=O)CN(Cc1cnc2nc(N)nc(N)c2n1)c1ccc(C(=O)N2CCC(C(=O)OC)CC2)cc1 |  | inactive | 100.8 | 102.3 | inactive | 21.9 |  | inhibition at 100 ug/mL [4]: 28%
3 | COC(=O)C1CCN(C(=O)c2ccc(NCc3cnc4nc(N)nc(N)c4n3)cc2)CC1 |  |  | 99.6 | 111.6 |  | 24.4 | 23.4 (≈ 53.6 µM) | Ki (Thymidylate synthase [7]): Not Active; fractional inhibitory concentration index (FICI) (Leishmania mexicana [8]): 2.05; FICI [9]: 0.75; Ki (Dihydrofolate reductase): 10 µM; inhibition (Leishmania mexicana [11]): Active
4 | CCc1cc(C(=O)N2CCC(C(=O)OC)CC2)ccc1NCc1cnc2nc(N)nc(N)c2n1 |  | inactive | 104.2 | 90.6 | inactive | 19.6 | 21.8 (≈ 46.9 µM) | 
5 | COC(=O)C1CCN(C(=O)c2ccc(N(C)Cc3cnc4nc(N)nc(N)c4n3)cc2)CC1 | inactive |  |  |  |  |  |  | 
6 | CCc1nc(N)nc(N)c1-c1ccc(Cl)cc1 [PYRIMETHAMINE] |  |  | 68 | 102.5 |  |  | 16.2 (≈ 65.1 µM) | 
7 | NC(=O)C1CCN(C(=O)c2ccc(NCc3cnc4nc(N)nc(N)c4n3)cc2)CC1 | inactive |  | 121.2 | 88.5 |  | 15.7 | 51 (≈ 121 µM) | 
8 | COC(=O)C1CCN(C(=O)c2ccc(N(CCO)Cc3cnc4nc(N)nc(N)c4n3)cc2)CC1 |  |  | 122.2 | 100.1 |  | 12.9 |  | Activity (MRC5): Non-toxic; Ki (Thymidylate synthase [7]; read-out: Ki): 64 µM
9 | CCc1ccc(NCc2cnc3nc(N)nc(N)c3n2)cc1C(=O)N1CCC(C(=O)OC)CC1 |  | inactive |  |  |  |  |  | Ki (Dihydrofolate reductase): 4.68 µM
10 | COC(=O)C1CCN(C(=O)c2ccc(NCc3cnc4nc(N)nc(N)c4n3)cn2)CC1 |  |  | 103.4 | 95.6 | inactive | 17.6 |  | Activity (MRC5): Non-toxic; fractional inhibitory concentration index (FICI) (Leishmania mexicana [8]): 1.51; FICI [9]: 0.8; inhibition (Thymidylate synthase [12]): inactive; inhibition (Leishmania mexicana [11]): Active
